{"source": "ChEMBL document CHEMBL3797120", "about": "“Identification of 1,2,3-triazole derivatives that protect pancreatic β cells against endoplasmic reticulum stress-mediated dysfunction and death through the inhibition of C/EBP-homologous protein expression” (Bioorg Med Chem, 2016)", "key": {"Mus musculus [1]": {"test_system": "Mus musculus", "experiment": "(§1) Antidiabetic activity in streptozotocin-induced diabetic C57BL/6 mouse model assessed as total pancreatic islet area at 20 mg/kg, ip administered for 5 consecutive days with streptozotocin followed by 2 more weeks compound addition without streptozotocin measured post last dose by DAPI staining-based confocal microscopy (reference value: 21.3 +/- 4.4%)", "format": "functional"}, "[2]": {"experiment": "Effect on basal CHOP mRNA expression in rat INS-1 cells at 10 uM after 2 to 8 hrs by qRT-PCR method", "format": "ADME, cell-based", "conditions": "ins1, 10 µM", "in_short": "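INS-1 cells seeded at 4 × 10⁵/well and exposed to DMSO or 10 μM compound without Tm for the indicated times. Total RNA (2 μg) was reverse transcribed. CHOP mRNA was measured by qRT-PCR with rat primers, normalized to rat cyclophilin A, and expressed as fold change.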"}, "Mus musculus [3]": {"test_system": "Mus musculus", "experiment": "Antidiabetic activity in streptozotocin-induced diabetic C57BL/6 mouse model assessed as decrease in blood glucose level at 20 mg/kg, ip administered for 5 consecutive days with streptozotocin followed by 2 more weeks compound addition without streptozotocin measured every 3 day of compound dosing by glucometer relative to control", "format": "functional, organism-based", "in_short": "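Ten-week-old male C57BL/6 mice given STZ 50 mg/kg i.p. (in Na-citrate) once daily for 5 days, together with test agent 20 mg/kg i.p. (2 mg/ml in 10% DMSO/saline; n = 7) or vehicle (n = 6). Dosing without STZ then continued for 2 more weeks. Fasting (5 h) tail blood glucose read by glucometer every third day.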"}, "[4]": {"experiment": "Inhibition of endoplasmic reticulum stress-mediated upregulation of CHOP protein expression in tunicamycin-treated rat INS-1 cells at 20 uM after 2 to 8 hrs by Western blot method", "format": "functional, cell-based", "conditions": "INS1", "in_short": "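INS-1 cells seeded at 8 × 10⁵ per 60-mm dish and treated with Tm and 20 μM compound or DMSO. Lysates (20 μg protein) were run on 7% SDS-PAGE and blotted with anti-CHOP (1:1000). α-Tubulin served as loading control.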"}, "INS1 [5]": {"test_system": "INS1", "experiment": "Cytoprotective activity in endoplasmic reticulum stressed rat INS-1 cells assessed as rescue from tunicamycin-mediated reduction in cell survival after 72 hrs by CellTiter-Glo assay", "conditions": "INS1, 72 h"}, "[6]": {"target": "DNA damage-inducible transcript 3 protein (Mus musculus) (UniProt P35639)", "sequence (P35639 whole entry, the tested form may be a part)": "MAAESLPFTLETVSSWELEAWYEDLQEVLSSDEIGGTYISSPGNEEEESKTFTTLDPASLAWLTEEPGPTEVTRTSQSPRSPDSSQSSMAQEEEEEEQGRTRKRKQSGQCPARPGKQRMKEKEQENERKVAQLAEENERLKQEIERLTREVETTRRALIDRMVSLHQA", "experiment": "Inhibition of endoplasmic reticulum stress-induced CHOP activity in mouse BetaTC6 cells assessed as decrease in tunicamycin-induced cell death by measuring cell viability at 2.5 to 20 uM after 72 hrs by CellTiter-Glo assay", "format": "cell-based", "conditions": "Beta-TC6", "in_short": "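βTC6 mouse insulinoma cells (DMEM, 15% FBS) seeded at 3 × 10³/well and treated 72 h with Tm 0.25 μg/ml plus DMSO or compound. Viability measured by CellTiter-Glo and expressed as fold change versus Tm alone = 1. Means ± SD of triplicates.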"}, "[7]": {"experiment": "Effect on 2.5 mM glucose-stimulated insulin secretion in rat INS-1 cells preincubated for 24 hrs followed by glucose addition and subsequent incubation for 45 mins by ELISA", "format": "ADME, cell-based", "conditions": "ins1, 0.75 h", "in_short": "(§2)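 INS-1 cells seeded at 1 × 10⁵/well and treated 24 h with compounds (with or without Tm). They were washed in Krebs-HEPES buffer pH 7.4 with 1% BSA, preincubated 1 h in 2.5 mM glucose, then stimulated 45 min with 2.5 or 20 mM glucose. Secreted insulin was measured by ELISA and normalized to Bradford total protein. The index is 20 mM/2.5 mM secretion from triplicate wells.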"}, "[8]": {"target": "DNA damage-inducible transcript 3 protein (Rattus norvegicus) (UniProt Q62857)", "sequence (Q62857 whole entry, the tested form may be a part)": "as the sequence (P35639 whole entry, the tested form may be a part) above, with T9A, L10F, T70A, R74S, E97D, P111A, P114A, Q142L counted along it", "experiment": "Inhibition of endoplasmic reticulum stress-induced CHOP activity in rat INS-1 cells assessed as decrease in sodium palmitate-induced cell death by measuring cell viability at 2.5 to 20 uM after 72 hrs by CellTiter-Glo assay", "format": "cell-based", "conditions": "INS1", "in_short": "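INS-1 cells switched to DMEM/1% FBS/1% BSA and stressed with sodium palmitate (from 5 mM stock in 5% BSA; final 0.2 mM). Treated 72 h with DMSO or compound. Viability measured by CellTiter-Glo. Means ± SD of quadruplicates.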"}, "[9]": {"target": "DNA damage-inducible transcript 3 protein (Rattus norvegicus) (UniProt Q62857)", "experiment": "Inhibition of endoplasmic reticulum stress-induced CHOP activity in rat INS-1 cells assessed as decrease in brefeldin A-induced cell death by measuring cell viability at 5 to 20 uM after 72 hrs by CellTiter-Glo assay", "format": "cell-based", "conditions": "INS1", "in_short": "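INS-1 cells treated 72 h with or without brefeldin A 0.2 μg/ml in the presence of DMSO or compound at indicated concentrations. Viability measured by CellTiter-Glo. Means ± SD of quadruplicates.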"}, "[10]": {"target": "DNA damage-inducible transcript 3 protein (Rattus norvegicus) (UniProt Q62857)", "experiment": "Inhibition of endoplasmic reticulum stress-induced CHOP activity in rat INS-1 cells assessed as restoration of tunicamycin-mediated reduction of 20 mM glucose-stimulated insulin secretion preincubated for 24 hrs followed by glucose addition and subsequent incubation for 45 mins by ELISA", "format": "cell-based", "conditions": "INS1", "in_short": "as §2"}, "[11]": {"target": "DNA damage-inducible transcript 3 protein (Rattus norvegicus) (UniProt Q62857)", "experiment": "Inhibition of endoplasmic reticulum stress-induced CHOP activity in tunicamycin-treated rat INS-1 cells assessed as DNA fragmentation at 20 uM after 24 hrs by TUNEL assay (reference value: 15%)", "format": "cell-based", "design": "scale not given: the % may be the effect or the level left", "conditions": "INS1", "in_short": "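INS-1 cells seeded at 4 × 10⁴/well and treated 24 h with Tm 0.1 μg/ml plus 20 μM compound. Cells were fixed in 4% PFA, permeabilized, TUNEL-stained 1 h at 37°C, counterstained with DAPI, and imaged by high-content imaging. TUNEL+ percentage is mean ± SD of five images.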"}, "Mus musculus [12]": {"test_system": "Mus musculus", "experiment": "as §1, with “increase in level of insulin-positive beta cells per” for “total”, “islet” for “islet area”, “relative to control” for “(reference value: 21.3 +/- 4.4%)”", "format": "functional, organism-based"}, "[13]": {"target": "DNA damage-inducible transcript 3 protein (Rattus norvegicus) (UniProt Q62857)", "experiment": "Inhibition of endoplasmic reticulum stress-induced CHOP activity in rat INS-1 cells assessed as suppression of tunicamycin-induced caspase-3 cleavage at 20 uM after 2 to 24 hrs by Western blot method", "format": "cell-based", "conditions": "INS1", "in_short": "(§3)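 INS-1 cells seeded at 8 × 10⁵ per 60-mm dish and treated with or without compound, with or without Tm, for the indicated times. Lysates (20 μg protein) were run on 7% SDS-PAGE and blotted with anti-caspase-3 and anti-PARP (1:1000) to detect cleavage. α-Tubulin served as loading control.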"}, "[14]": {"target": "DNA damage-inducible transcript 3 protein (Rattus norvegicus) (UniProt Q62857)", "experiment": "Inhibition of endoplasmic reticulum stress-induced CHOP activity in rat INS-1 cells assessed as suppression of tunicamycin-induced PARP cleavage at 20 uM after 2 to 24 hrs by Western blot method", "format": "cell-based", "conditions": "INS1", "in_short": "as §3"}, "[15]": {"experiment": "Effect on 20 mM glucose-stimulated insulin secretion in rat INS-1 cells preincubated for 24 hrs followed by glucose addition and subsequent incubation for 45 mins by ELISA", "format": "ADME, cell-based", "conditions": "ins1, 0.75 h", "in_short": "as §2"}, "INS1 [16]": {"test_system": "INS1", "experiment": "Cytoprotective activity in endoplasmic reticulum stressed rat INS-1 cells assessed as rescue from tunicamycin-mediated reduction in cell viability at 10 uM after 72 hrs by CellTiter-Glo assay relative to control", "format": "functional", "in_short": "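INS-1 cells seeded at 3 × 10³/well and exposed for 72 h to Tm 0.1 μg/ml plus compound. Viability measured as ATP by CellTiter-Glo. Tm alone was set to 0% and DMSO without Tm to 100% rescue. Values are the mean of three experiments. EC50 was derived for survival.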"}, "[17]": {"experiment": "Cytoprotective activity against endoplasmic reticulum stress-induced cell death in tunicamycin-treated CHOP knock out C57BL/6 mouse primary pancreatic islet beta cells assessed as DNA fragmentation at 10 uM after 24 hrs by TUNEL assay (reference value: 18.7%)", "format": "functional", "in_short": "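Primary islet cells isolated from CHOP−/− knockout mice (age-matched males), cultured in CMRL-1066 with 10% FBS, treated with compound (10 μM) plus tunicamycin (1 μg/ml) for 24 h. Cells fixed in 4% paraformaldehyde, permeabilized with 0.1% Triton X-100 in 0.1% sodium citrate, TUNEL stained (1 h, 37°C), co-stained for insulin and DAPI; % TUNEL+ insulin+ cells counted, five wells, islets from 3 mice.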"}, "[18]": {"experiment": "Effect on growth rate of rat INS-1 cells at 2.5 to 10 uM after 72 hrs by CellTiter-Glo assay relative to control", "format": "cell-based", "conditions": "ins1, 72 h", "in_short": "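INS-1 cells grown with compound alone (no stressor) and viability/growth read by CellTiter-Glo, compared with DMSO-treated cells.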"}, "[19]": {"experiment": "Inhibition of endoplasmic reticulum stress-mediated upregulation of CHOP mRNA expression in tunicamycin-treated rat INS-1 cells at 10 uM by qRT-PCR method", "format": "functional, cell-based", "conditions": "INS1, TDE = time-dependent effect", "in_short": "(§4)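 INS-1 cells seeded at 4 × 10⁵/well and treated with Tm 0.1 μg/ml plus compound, either for 8 h at indicated concentrations or for indicated times at 10 μM. CHOP mRNA was measured by qRT-PCR with rat primers, normalized to rat cyclophilin A, and reported as fold change.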"}, "[20]": {"target": "DNA damage-inducible transcript 3 protein (Mus musculus) (UniProt P35639)", "experiment": "Inhibition of endoplasmic reticulum stress-induced CHOP activity in tunicamycin-treated C57BL/6 mouse primary pancreatic islet beta cells assessed as DNA fragmentation at 10 uM after 24 hrs by TUNEL assay (reference value: 40.4%)", "design": "scale not given: the % may be the effect or the level left", "in_short": "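Primary islet cells from C57BL/6 mice were cultured in CMRL-1066/10% FBS and treated 24 h with Tm 1 μg/ml plus 10 μM compound or DMSO. Cells were fixed in 4% PFA, permeabilized in Triton/citrate, TUNEL-stained (1 h, 37°C), and co-stained for insulin and DAPI. TUNEL+ insulin+ cells were counted as mean ± SD of five wells (~50 islets, 3 mice).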"}, "[21]": {"experiment": "Inhibition of endoplasmic reticulum stress-mediated upregulation of CHOP mRNA expression in tunicamycin-treated rat INS-1 cells after 2 to 8 hrs by qRT-PCR method", "format": "functional, cell-based", "conditions": "INS1", "in_short": "as §4"}}, "note": "Active and inactive are the calls of the source. No cut-off for these calls is given here.", "data": [{"smiles": "CCc1ccc(-n2nnc(C(=O)Nc3cccc(F)c3)c2C)cc1", "values": [{"measurement": "Activity", "setting": "Mus musculus [1]", "result": 44.2, "unit": "%"}, {"measurement": "Activity", "setting": "[2]", "result": "Non-toxic"}, {"measurement": "Activity", "setting": "Mus musculus [3]", "result": "Active"}, {"measurement": "inhibition", "setting": "[4]", "result": "Active"}, {"measurement": "EC50", "setting": "INS1 [5]", "result": 2.8, "unit": "µM"}, {"measurement": "inhibition", "setting": "[6]", "result": "Active"}, {"measurement": "Activity", "setting": "[7]", "result": "Non-toxic"}, {"measurement": "inhibition", "setting": "[8]", "result": "Active"}, {"measurement": "inhibition", "setting": "[9]", "result": "Active"}, {"measurement": "inhibition", "setting": "[10]", "result": "Active"}, {"measurement": "Activity", "setting": "[11]", "result": 1.5, "unit": "%"}, {"measurement": "Activity", "setting": "Mus musculus [12]", "result": "Active"}, {"measurement": "inhibition", "setting": "[13]", "result": "Active"}, {"measurement": "inhibition", "setting": "[14]", "result": "Active"}, {"measurement": "Activity", "setting": "[15]", "result": "Non-toxic"}, {"measurement": "%max", "setting": "INS1 [16]", "result": 87, "unit": "%"}, {"measurement": "Activity", "setting": "[17]", "result": 14.6, "unit": "%"}, {"measurement": "Activity", "setting": "[18]", "result": "Non-toxic"}, {"measurement": "inhibition", "setting": "[19]", "result": "tde"}, {"measurement": "Activity", "setting": "[20]", "result": 9, "unit": "%"}, {"measurement": "inhibition", "setting": "[21]", "result": "Dose-dependent effect"}]}]}
